Data published in PubChem BioAssay AID1242 (PCMD, 2008).
Out of some 120,000 compounds screened, about 20 (0.02%) were called active.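 Rule for the calls: active = inhibition above 30.3% in the primary screen of four-compound pools, then above 30% when the compound was retested; inconclusive = passed the primary limit but could not be retested; inactive = the rest.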 What follows is part of a selection rich in actives, with near analogues and random picks from the rest.

Assay: clotrimazole potentiators killing C. albicans biofilm, primary screen, 4-compound mixtures (AID 1242);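 note: compounds exposed to preformed 24 h biofilms for 48 h; 0% = untreated biofilm control and 100% = clotrimazole plus chlorhexidine kill blank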
Details: C. albicans biofilm persisters + clotrimazole, fluorescence viability, primary screen in compound mixtures, stronger effect = higher value
Summary of the method: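 Incubation: 24 h biofilm formation, then 48 h compound exposure, 37 °C | Material: C. albicans biofilms | Buffer or medium: RPMI/MOPS medium, pH 7.0 | Measured by: 2-h Alamar Blue fluorescence, 535/590 nm excitation/emission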

[1] = measured here: individual compound retest, at 61 µM

In the case of `CCOC(=O)CN/C=C(\C#N)c1ccc(F)cc1`, the inhibition (at 7.6 µM unless noted) is reported as 12.8% (inactive).

For `O=C(Nc1ccc(Cl)cc1)/C(=C1\CCCN1)[N+](=O)[O-]`, the inhibition (at 7.6 µM unless noted) was 18.1% (inactive).

In the case of `O=C(CSc1nnc(SCc2ccc(F)cc2)s1)Nc1ccc(C(=O)O)cc1`, the inhibition (at 7.6 µM unless noted) is reported as 12.3% (inactive).

With `COC(=O)c1nn(-c2cccc(Cl)c2)ccc1=O` the inhibition (at 7.6 µM unless noted) was 12.6% (inactive).

For `CCOC(=O)CCNC(=O)N1CCCC(C(=O)c2ccccc2SC)C1` (centres undefined), the inhibition (at 7.6 µM unless noted) was 27% (inactive).

With `CN1C=CC=C/C1=C1\SC(=S)N(Cc2ccccc2)C1=O` the inhibition (at 7.6 µM unless noted) was 20.5% (inactive).

For `COCCN1C2=C(COC(C)(C)C2)C(=S)NC1c1ccccc1` (centres undefined), the inhibition (at 7.6 µM unless noted) was 14% (inactive).

In the case of `CC(=O)NCC(=O)N1CCCC(C(=O)c2ccc3c4c(cccc24)CC3)C1` (centres undefined), the inhibition (at 7.6 µM unless noted) is reported as 0.67% (inactive).

In the case of `CC(=O)NC(NC(=S)Nc1c(C)n(C)n(-c2ccccc2)c1=O)C(Cl)(Cl)Cl` (centres undefined), the inhibition (at 7.6 µM unless noted) is reported as 12% (inactive).

In the case of `COc1ccc(/C=C/CN2CCCC(C(=O)c3cc(F)ccc3F)C2)cc1` (centres undefined), the inhibition (at 7.6 µM unless noted) is reported as 8.39% (inactive).

For `C/C=N/N(c1ccccc1)c1ccccc1`, the inhibition (at 7.6 µM unless noted) was 26.1% (inactive).

For `O=C(Nc1ccccc1C(=O)O)c1cc(S(=O)(=O)N2CCCCC2)cs1`, the inhibition (at 7.6 µM unless noted) was -7.15% (inactive).

With `O=C(Nc1ccc(S(=O)(=O)Nc2nccs2)cc1)c1cc(=O)[nH]c2ccccc12` the inhibition (at 7.6 µM unless noted) was 21.7% (inactive).

For `O=C(Cc1ccc(Cl)cc1)NCc1nc(-c2ccccc2)no1`, the inhibition (at 7.6 µM unless noted) was 11.6% (inactive).

With `COC(=O)C1=C(C(=O)OC)C(c2cc([N+](=O)[O-])ccc2O)c2sc(=O)[nH]c2S1` (centres undefined) the inhibition (at 7.6 µM unless noted) was 12.9% (inactive).

In the case of `COc1ccc(C2CC(c3cccs3)=NN2C(=O)CSc2nnc(N)s2)cc1OC` (centres undefined), the inhibition (at 7.6 µM unless noted) is reported as 2.04% (inactive).

With `Cc1ccc(Cl)cc1NC(=O)COC(=O)CC(C)(C)C` the inhibition (at 7.6 µM unless noted) was 18.1% (inactive).

In the case of `CC(C)(C)OC(=O)NCCCCCC(=O)N/N=C/c1coc2ccccc2c1=O`, the inhibition (at 7.6 µM unless noted) is reported as 21.8% (inactive).

In the case of `CCC(C)(C)NC(=O)CN(Cc1cccs1)C(=O)CNS(=O)(=O)c1ccc(F)cc1`, the inhibition (at 7.6 µM unless noted) is reported as 7.21% (inactive).

In the case of `COc1cccc2c(N/N=C/c3ccco3)cc(C)nc12`, the inhibition (at 7.6 µM unless noted) is reported as 8.66% (inactive).

For `COc1cccc(C2Nc3cccc4cccc(c34)N2)c1`, the inhibition (at 7.6 µM unless noted) was 25.2% (inactive).

For `O=C(NC1CCCCC1)c1cc(C2CC2)on1`, the inhibition (at 7.6 µM unless noted) was 7.38% (inactive).

In the case of `CCCCC(NC(=O)c1cccc(Br)c1)C(=O)O` (centres undefined), the inhibition (at 7.6 µM unless noted) is reported as 22.6% (inactive).

With `CCOC(=O)c1cc(-c2ccc(F)cc2)n(CC(=O)NCc2ccccn2)c1C` the inhibition (at 7.6 µM unless noted) was 14% (inactive).

With `CCN1/C(=C/c2ccc3ccc(C)cc3[n+]2CC)Sc2ccccc21` the inhibition (at 7.6 µM unless noted) was 9.78% (inactive).

With `CCN1/C(=C\c2ccc3ccccc3[n+]2CC)Sc2cc(C)ccc21` the inhibition (at 7.6 µM) was 31.3% (active) and the inhibition [1] was 72.3%.

In the case of `CCC(=O)/C=C1\Sc2ccccc2N1CC`, the inhibition (at 7.6 µM unless noted) is reported as 17% (inactive).

In the case of `C#CCNc1ccc(C(=O)OCC)cc1`, the inhibition (at 7.6 µM unless noted) is reported as 15.4% (inactive).

In the case of `CC1CC(C)CN(CCC(=O)Nc2ccc3c(c2)CCC3)C1` (centres undefined), the inhibition (at 7.6 µM unless noted) is reported as 16.6% (inactive).

With `C=CCN1CC(C)/C(=N\O)CC1C` (centres undefined) the inhibition (at 7.6 µM unless noted) was 26.7% (inactive).

For `O=C(NCCCN1CCOCC1)c1ccccc1NS(=O)(=O)c1ccc(Br)cc1`, the inhibition (at 7.6 µM unless noted) was 20.1% (inactive).

In the case of `CC(OC(=O)c1ccccc1OCc1ccc(Cl)cc1)C(N)=O` (centres undefined), the inhibition (at 7.6 µM unless noted) is reported as 9.56% (inactive).

In the case of `COc1ccc(NC(=O)CSc2nc(C)cs2)cc1`, the inhibition (at 7.6 µM unless noted) is reported as -9.15% (inactive).

For `Cc1ccc2cc(/C=N/NC(=O)[C@@H]3CCCN3)c(Cl)nc2c1`, the inhibition (at 7.6 µM) was 36% (inactive) and the inhibition [1] was -44.1%.

For `COc1ccc(C(=O)N/N=C(\C)CC(=O)Nc2ccc(Cl)cn2)cc1`, the inhibition (at 7.6 µM unless noted) was 14.5% (inactive).

With `CC(C)Cc1nc(Cl)c(C#N)c2c1CCC2` the inhibition (at 7.6 µM unless noted) was 20.6% (inactive).

For `Cc1nc(N)[nH]c(=O)c1Oc1cccc(C(F)(F)F)c1`, the inhibition (at 7.6 µM unless noted) was 25.2% (inactive).

For `CCn1ccnc1CN1CCCC(C(=O)c2ccc3c4c(cccc24)CC3)C1` (centres undefined), the inhibition (at 7.6 µM unless noted) was 13.8% (inactive).

For `CC(=O)Nc1ccc(S(=O)(=O)Nc2nccc(/C=C/c3ccccc3F)n2)cc1`, the inhibition (at 7.6 µM unless noted) was 25.1% (inactive).

For `COc1ccc(CCNC(=O)C(=O)NCc2ccccc2C)cc1OC`, the inhibition (at 7.6 µM unless noted) was 25.3% (inactive).

For `COCCNc1nc(-c2ccccc2)nc2c1oc1ccccc12`, the inhibition (at 7.6 µM unless noted) was 17.2% (inactive).

With `O=C(NCC1CCCO1)c1ccccc1-c1nc(-c2ccccc2Cl)no1` (centres undefined) the inhibition (at 7.6 µM unless noted) was 16.1% (inactive).

For `Cc1cc(NC(=O)CSCc2ccccc2C)no1`, the inhibition (at 7.6 µM unless noted) was 13.5% (inactive).

For `O=C(NCCCN1CCOCC1)c1ccc([N+](=O)[O-])cc1[N+](=O)[O-]`, the inhibition (at 7.6 µM unless noted) was 15.2% (inactive).

In the case of `O=C(NCCN1CCOCC1)Nc1cccc(Cl)c1`, the inhibition (at 7.6 µM unless noted) is reported as 20.6% (inactive).

For `O=C(CCC(=O)N1CCCC1)Nc1ccc([N+](=O)[O-])cc1`, the inhibition (at 7.6 µM unless noted) was 11.9% (inactive).

With `COc1ccc(Cn2c(O)c(/C=C3/C=CC=N3)c(=O)[nH]c2=O)cc1` the inhibition (at 7.6 µM unless noted) was 11.9% (inactive).
